From ChEMBL document CHEMBL1687907, “Incorporation of a bioactive reverse-turn heterocycle into a peptide template using solid-phase synthesis to probe melanocortin receptor selectivity and ligand conformations by 2D 1H NMR” (J Med Chem, 2011)
pEC50: −log10 of the molar value. Activity calls are given as the source filed them. The calls are words filed in the database; no cut-off is given here.

What was measured:
Format in all cases: functional, cell-based
[1] = biological target: Melanocortin receptor 4 (Mus musculus, UniProt P56450); assay: Agonist activity at mouse melanocortin 4 receptor expressed in HEK293 cells after 48 hrs by cAMP based beta-galactosidase reporter gene assay
[2] = biological target: Melanocortin receptor 5 (Mus musculus, UniProt P41149); assay: Agonist activity at mouse melanocortin 5 receptor expressed in HEK293 cells after 48 hrs by cAMP based beta-galactosidase reporter gene assay
[3] = biological target: Melanocyte-stimulating hormone receptor (Mus musculus, UniProt Q01727); assay: Agonist activity at mouse melanocortin 1 receptor expressed in HEK293 cells after 48 hrs by cAMP based beta-galactosidase reporter gene assay
[4] = biological target: Melanocortin receptor 3 (Mus musculus, UniProt P33033); assay: Agonist activity at mouse melanocortin 3 receptor expressed in HEK293 cells after 48 hrs by cAMP based beta-galactosidase reporter gene assay
[5] = biological target: Melanocortin receptor 3 (Mus musculus) (UniProt P33033); assay: Agonist activity at mouse melanocortin 3 receptor expressed in HEK293 cells at 100 uM after 48 hrs by cAMP based beta-galactosidase reporter gene assay
Summary of the method: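 HEK-293 cells stably expressing mouse MC3R were CRE/β-galactosidase reporter transfected and stimulated 48 h later for 6 h in IBMX/BSA DMEM. Peptide concentrations reached 100 µM. ONPG read at OD405, normalized to protein and forskolin.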

Melanocortin receptor 5, sequence (P41149 whole entry): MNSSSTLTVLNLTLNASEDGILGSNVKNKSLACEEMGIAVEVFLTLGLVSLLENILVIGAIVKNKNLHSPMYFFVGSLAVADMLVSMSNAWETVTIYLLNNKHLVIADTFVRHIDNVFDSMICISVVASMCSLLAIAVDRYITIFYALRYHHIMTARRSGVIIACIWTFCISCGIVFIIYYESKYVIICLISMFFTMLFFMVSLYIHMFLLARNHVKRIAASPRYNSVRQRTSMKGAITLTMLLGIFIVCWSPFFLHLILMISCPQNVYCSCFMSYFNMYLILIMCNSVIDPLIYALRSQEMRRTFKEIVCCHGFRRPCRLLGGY
Melanocortin receptor 4, sequence (P56450 whole entry): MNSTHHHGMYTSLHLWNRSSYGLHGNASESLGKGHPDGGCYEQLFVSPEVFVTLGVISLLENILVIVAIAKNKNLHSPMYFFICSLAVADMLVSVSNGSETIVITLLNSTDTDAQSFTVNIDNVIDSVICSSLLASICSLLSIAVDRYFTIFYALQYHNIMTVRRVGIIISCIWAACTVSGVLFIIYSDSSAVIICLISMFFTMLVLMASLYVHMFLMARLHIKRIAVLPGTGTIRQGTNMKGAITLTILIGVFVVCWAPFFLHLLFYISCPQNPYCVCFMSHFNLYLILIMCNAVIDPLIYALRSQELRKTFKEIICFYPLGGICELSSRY
Melanocortin receptor 3, sequence (P33033 whole entry): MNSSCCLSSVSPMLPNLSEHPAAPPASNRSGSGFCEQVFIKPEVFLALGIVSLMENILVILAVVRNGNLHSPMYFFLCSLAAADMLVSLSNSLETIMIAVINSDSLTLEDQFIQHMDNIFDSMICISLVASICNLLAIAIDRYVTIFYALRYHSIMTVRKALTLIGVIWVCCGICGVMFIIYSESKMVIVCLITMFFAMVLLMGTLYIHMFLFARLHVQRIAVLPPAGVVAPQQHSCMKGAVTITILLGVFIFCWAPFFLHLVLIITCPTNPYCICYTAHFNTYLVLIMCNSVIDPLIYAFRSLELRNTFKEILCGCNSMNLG
Melanocyte-stimulating hormone receptor, sequence (Q01727 whole entry): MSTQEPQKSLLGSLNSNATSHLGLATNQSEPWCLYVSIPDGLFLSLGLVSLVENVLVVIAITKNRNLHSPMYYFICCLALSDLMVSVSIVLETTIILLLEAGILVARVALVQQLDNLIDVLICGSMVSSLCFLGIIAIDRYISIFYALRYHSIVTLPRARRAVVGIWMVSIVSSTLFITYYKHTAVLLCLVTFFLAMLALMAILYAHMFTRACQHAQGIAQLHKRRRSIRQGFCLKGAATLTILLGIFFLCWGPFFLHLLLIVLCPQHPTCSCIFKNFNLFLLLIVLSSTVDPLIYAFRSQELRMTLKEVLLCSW
Melanocortin receptor 3 (Mus musculus), sequence (P33033 whole entry): as the sequence (P33033 whole entry) above

SMILES | pEC50 [1] | pEC50 [2] | pEC50 [3] | pEC50 [4] | Activity [5]
C[C@@H]1NC(=O)[C@H](CC(N)=O)NC(=O)[C@H](Cc2c[nH]c3ccccc23)N2C[C@H](CCCN=C(N)N)NC(=O)[C@H](CSCC2=O)NC(=O)[C@@H](Cc2ccccc2)NC(=O)[C@H](Cc2cnc[nH]2)NC(=O)[C@@H](NC(=O)[C@@H](N)Cc2ccc(O)cc2)CSSC[C@@H](C(=O)N[C@@H](Cc2ccc(O)cc2)C(N)=O)NC(=O)[C@H](Cc2ccccc2)NC1=O | 7.07 | 7.14 | 7.48 | 6.31 | –
CC(=O)N[C@@H](Cc1cnc[nH]1)C(=O)N[C@H](Cc1ccccc1)C(=O)N[C@@H]1CSCC(=O)N([C@@H](Cc2c[nH]c3ccccc23)C(N)=O)C[C@H](CCCN=C(N)N)NC1=O | 6.19 | 6.47 | 6.79 | 5.12 | –
C[C@@H]1NC(=O)[C@H](CC(N)=O)NC(=O)[C@H](Cc2c[nH]c3ccccc23)NC(=O)[C@H](CCCN=C(N)N)NC(=O)[C@@H](Cc2ccccc2)NC(=O)[C@H](Cc2cnc[nH]2)NC(=O)[C@@H](NC(=O)[C@@H](N)Cc2ccc(O)cc2)CSSC[C@@H](C(=O)N[C@@H](Cc2ccc(O)cc2)C(N)=O)NC(=O)[C@H](Cc2ccccc2)NC1=O | 9.57 | 8.64 | 9.46 | 8.70 | –
C[C@@H]1NC(=O)[C@H](CC(N)=O)NC(=O)[C@H](Cc2c[nH]c3ccccc23)NC(=O)[C@H](CCCNC(=N)N)N2C[C@@H](Cc3ccccc3)NC(=O)[C@H](CSCC2=O)NC(=O)[C@H](Cc2cnc[nH]2)NC(=O)[C@@H](NC(=O)[C@@H](N)Cc2ccc(O)cc2)CSSC[C@@H](C(=O)N[C@@H](Cc2ccc(O)cc2)C(N)=O)NC(=O)[C@H](Cc2ccccc2)NC1=O | – | – | – | – | inactive
C[C@@H]1NC(=O)[C@H](CC(N)=O)NC(=O)[C@H](Cc2c[nH]c3ccccc23)NC(=O)[C@H](CCCNC(=N)N)NC(=O)[C@@H](Cc2ccccc2)N2C[C@H](Cc3cnc[nH]3)NC(=O)[C@@H](CSCC2=O)NC(=O)[C@@H](NC(=O)[C@@H](N)Cc2ccc(O)cc2)CSSC[C@@H](C(=O)N[C@@H](Cc2ccc(O)cc2)C(N)=O)NC(=O)[C@H](Cc2ccccc2)NC1=O | – | – | – | – | inactive
C[C@@H]1NC(=O)[C@H](CC(N)=O)NC(=O)[C@H](Cc2c[nH]c3ccccc23)NC(=O)[C@H](CCCNC(=N)N)N2C[C@@H](Cc3ccccc3)NC(=O)[C@@H](CSCC2=O)NC(=O)[C@H](Cc2cnc[nH]2)NC(=O)[C@@H](NC(=O)[C@@H](N)Cc2ccc(O)cc2)CSSC[C@@H](C(=O)N[C@@H](Cc2ccc(O)cc2)C(N)=O)NC(=O)[C@H](Cc2ccccc2)NC1=O | 5.49 | – | – | – | –
